{"source": "ChEMBL document CHEMBL5346944", "about": "“Development of a 2,4-Diaminothiazole Series for the Treatment of Human African Trypanosomiasis Highlights the Importance of Static-Cidal Screening of Analogues” (J Med Chem, 2023)", "key": {"[1]": {"assay": "Cmax in HRN mouse at 10 mg/kg, ip by UPLC-MS/MS analysis", "format": "ADME, organism-based", "set-up": "dose 10 mg/kg, route ip", "conditions": "in vivo", "method_in_brief": "(§1)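 Female NMRI or HRN mice (n = 3) given a single IP dose of 10 mg kg-1 free base in 5% DMSO/40% PEG400/55% water or 15% solutol/85% water, 10 mL kg-1. Blood sampled at 5, 15, 30 min and 1, 2, 4, 6, 8 h, diluted with two volumes of water, assayed by UPLC-MS/MS. PK parameters derived from the mean blood concentration–time curve.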"}, "[2]": {"tested_on": "Trypanosoma brucei brucei", "assay": "Antiparasitic activity against Trypanosoma brucei brucei S427 injected in NMRI mouse assessed as cure by measuring reduction in parasitemia at 10 mg/kg, ip twice daily for 4 days by stage I efficacy study", "format": "functional", "set-up": "scale not given: the % may be the effect or the level left", "conditions": "time 4 day", "method_in_brief": "(§2)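 Female NMRI mice (3–5 per group) infected IP with 1 × 10^4 bloodstream T. b. brucei S427 from cryopreserved stabilate diluted in Hanks' balanced salt solution with glucose. Dosed IP twice daily, days 3–6, in 5% DMSO/40% PEG400/55% water, 10 mL kg-1, prepared fresh daily. Parasitemia followed to day 30; untreated control group of three mice.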"}, "[3]": {"tested_on": "Trypanosoma brucei", "assay": "Antiparasitic activity against bloodstream-form Trypanosoma brucei in presence of 5% Co2 incubated for 69 hrs followed by resazurin addition further incubated for 4 hrs", "format": "functional, organism-based"}, "[4]": {"assay": "Drug metabolism in mouse liver microsomes assessed as retention time of 4-hydroxycyclohexyl metabolite at 0.5 to 5 uM for 60 mins by LC-MS analysis", "format": "ADME, Microsome", "conditions": "1 h, dose 0.5-5 µM", "method_in_brief": "(§3)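 Mouse liver microsomes incubated with compound at 0.5 and 5 μM for 60 min. Oxidized metabolites (m/z 354) detected and their retention times recorded by LC–MS.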"}, "[5]": {"tested_on": "Trypanosoma brucei", "assay": "Antiparasitic activity against bloodstream-form Trypanosoma brucei assessed as cidal in presence of 5% Co2 at > 5.6 uM incubated for 24 hrs by static-cidal assay", "format": "functional, organism-based"}, "[6]": {"assay": "Selectivity index, ratio of EC50 for human MRC-5 cells to EC50 for bloodstream-form Trypanosoma brucei", "format": "toxicity", "conditions": "read-out: Selectivity Index"}, "[7]": {"assay": "Fraction unbound in NMRI mouse", "format": "ADME"}, "[8]": {"tested_on": "Trypanosoma brucei", "assay": "Antiparasitic activity against bloodstream-stage Trypanosoma brucei measured after 73 hrs by resazurin assay", "format": "functional, organism-based"}, "[9]": {"assay": "Tmax in HRN mouse at 10 mg/kg, ip by UPLC-MS/MS analysis", "format": "ADME, organism-based", "conditions": "in vivo", "method_in_brief": "as §1"}, "[10]": {"assay": "Permeability across blood brain barrier in NMRI mouse stage 2 CNS model", "format": "ADME", "conditions": "read-out: BBR", "method_in_brief": "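Female NMRI mice (n = 3) received a 10 mg kg-1 IV bolus in 15% solutol. At 30 min, under terminal isoflurane anesthesia, blood was taken by cardiac puncture and the brain removed. Both were quantified by UPLC-MS/MS; brain (ng g-1) divided by blood (ng mL-1) per mouse gives the brain:blood ratio.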"}, "[11]": {"assay": "Tmax in NMRI mouse at 10 mg/kg, ip by UPLC-MS/MS analysis", "format": "ADME, organism-based", "conditions": "in vivo", "method_in_brief": "as §1"}, "[12]": {"assay": "AUC in NMRI mouse at 10 mg/kg, po by UPLC-MS/MS analysis", "format": "ADME, organism-based", "set-up": "dose 10 mg/kg, route po", "conditions": "in vivo", "method_in_brief": "(§4)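 Oral gavage at 10 mg kg-1 free base in 10% DMSO/40% PEG400/50% water, 5 mL kg-1, to female NMRI mice (n = 3) or Sprague-Dawley rats. Blood drawn at 5, 15, 30 min and 1, 2, 4, 6, 8 h, mixed with two volumes of water, measured by UPLC-MS/MS. Parameters taken from the mean blood concentration–time curve.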"}, "[13]": {"assay": "Tmax in NMRI mouse at 10 mg/kg, po by UPLC-MS/MS analysis", "format": "ADME, organism-based", "conditions": "in vivo", "method_in_brief": "as §4"}, "[14]": {"tested_on": "Trypanosoma brucei brucei", "assay": "Antiparasitic activity against Trypanosoma brucei brucei S427 injected in NMRI mouse assessed as cure by measuring reduction in parasitemia at 10 mg/kg, ip twice daily for 4 days measured upto 30 days by stage I efficacy study", "format": "functional, organism-based", "conditions": "time 4.0 day", "method_in_brief": "as §2"}, "[15]": {"assay": "Fraction unbound in NMRI mouse brain stage 2 CNS model", "format": "ADME"}, "[16]": {"assay": "Cmax in NMRI mouse at 10 mg/kg, po by UPLC-MS/MS analysis", "format": "ADME, organism-based", "set-up": "dose 10 mg/kg, route po", "conditions": "in vivo", "method_in_brief": "as §4"}, "[17]": {"assay": "Cmax in NMRI mouse at 10 mg/kg, ip by UPLC-MS/MS analysis", "format": "ADME, organism-based", "set-up": "dose 10 mg/kg, route ip", "conditions": "in vivo", "method_in_brief": "as §1"}, "[18]": {"assay": "Drug metabolism in mouse liver microsomes assessed as retention time of 3-hydroxycyclohexyl metabolite at 0.5 to 5 uM for 60 mins by LC-MS analysis", "format": "ADME, Microsome", "conditions": "1 h, dose 0.5-5 µM", "method_in_brief": "as §3"}, "[19]": {"assay": "Toxicity in mouse assessed as tolerability at 20 mg/kg, ip", "format": "organism-based", "conditions": "in vivo"}, "[20]": {"assay": "Antiproliferative activity against human MRC5 cells in presence of 5% Co2 incubated for 69 hrs followed by resazurin addition further incubated for 4 hrs", "format": "toxicity, cell-based"}, "[21]": {"tested_on": "Trypanosoma brucei", "assay": "Antiparasitic activity against bloodstream-form Trypanosoma brucei assessed as static in presence of 5% Co2 at < 5.6 uM incubated for 24 hrs by static-cidal assay", "format": "functional, organism-based"}, "[22]": {"assay": "AUC in HRN mouse at 10 mg/kg, […] by UPLC-MS/MS analysis", "format": "ADME, organism-based", "set-up": "dose 10 mg/kg", "conditions": "in vivo", "method_in_brief": "as §1"}, "[23]": {"assay": "AUC in NMRI mouse at 10 mg/kg, […] by UPLC-MS/MS analysis", "format": "ADME, organism-based", "set-up": "dose 10 mg/kg", "conditions": "in vivo", "method_in_brief": "as §1"}, "[24]": {"assay": "Metabolic stability in CD1 mouse liver microsomes assessed as intrinsic clearance by UPLC-MS/MS analysis", "format": "ADME", "method_in_brief": "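Compound at 0.5 μM incubated with female CD1 mouse liver microsomes (0.5 mg mL-1, 50 mM potassium phosphate pH 7.4). Reaction started with excess NADPH. Aliquots taken at 0, 3, 6, 9, 15, 30 min and quenched in acetonitrile with internal standard, then analysed by UPLC-MS/MS.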"}}, "note": "pEC50: −log10 of the molar value. Calls of active or inactive are those of the source. The calls are words filed in the database; no cut-off is given here."}
{"smiles": "Nc1nc(NC2CCCCC2)sc1C(=O)c1c(F)cccc1F", "values": [{"measurement": "Cmax", "setting": "[1]", "result": 3800, "unit": "ng/mL"}, {"measurement": "Activity", "setting": "[2]", "result": 100, "unit": "%"}, {"measurement": "pEC50", "setting": "[3]", "result": 6.96}, {"measurement": "Retention_time", "setting": "[4]", "result": 3.43, "unit": "min"}, {"measurement": "Activity", "setting": "[5]", "result": "Active"}, {"measurement": "selectivity ratio", "setting": "[6]", "result": 11}, {"measurement": "fraction unbound", "setting": "[7]", "result": 0.0063}, {"measurement": "pEC50", "setting": "[8]", "result": 6.96}, {"measurement": "Tmax", "setting": "[9]", "result": 30, "unit": "min"}, {"measurement": "Kp", "setting": "[10]", "result": 3.3}, {"measurement": "Tmax", "setting": "[11]", "result": 15, "unit": "min"}, {"measurement": "AUC", "setting": "[12]", "result": 5.7, "unit": "µg·h/mL"}, {"measurement": "Tmax", "setting": "[13]", "result": 30, "unit": "min"}, {"measurement": "Activity", "setting": "[14]", "result": "Active"}, {"measurement": "fraction unbound", "setting": "[15]", "result": 0.006}, {"measurement": "Cmax", "setting": "[16]", "result": 33, "unit": "ng/mL"}, {"measurement": "Cmax", "setting": "[17]", "result": 830, "unit": "ng/mL"}, {"measurement": "Retention_time", "setting": "[18]", "result": 3.86, "unit": "min"}, {"measurement": "Activity", "setting": "[19]", "result": "Toxic"}, {"measurement": "EC50 at 69 h", "setting": "[20]", "result": 1200, "unit": "nM"}, {"measurement": "Activity", "setting": "[21]", "result": "Active"}, {"measurement": "AUC", "setting": "[22]", "result": 1000, "unit": "µg·h/mL"}, {"measurement": "AUC", "setting": "[23]", "result": 66, "unit": "µg·h/mL"}, {"measurement": "CLH", "setting": "[24]", "result": 15, "unit": "mL/min/g"}]}
